Experimental data taken from ChEMBL document CHEMBL4480439, “Fuscasins A-D, Cycloheptapeptides from the Marine Sponge Phakellia fusca” (J Nat Prod, 2019).
Activity calls are given as the source filed them. No cut-off for these calls is given here. Residues, ends and D or L forms follow the SMILES beside them.

Key:
[1] = tested on: HepG2; assay: Cytotoxicity against human HepG2 cells assessed as reduction in cell viability up to 20 uM after 72 hrs by CCK8 assay; format: functional, cell-based
Method in brief: (§1)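 Cells grown at 37 °C in DMEM with 10% FBS and antibiotics, seeded at 3 × 10³ cells/well, and exposed to compound for 72 h. CCK-8 reagent was then added for 1 h at 37 °C in 5% CO₂, and OD was read at 450 nm. IC50 was obtained by fitting a log(inhibitor)-response model.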

[2] = tested on: PC-9; assay: Cytotoxicity against human PC9 cells assessed as reduction in cell viability up to 20 uM after 72 hrs by CCK8 assay; format: functional, cell-based
Method in brief: (§2)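 Cells maintained in RPMI 1640 with 10% FBS and antibiotics, plated at 3 × 10³ cells/well, and treated for 72 h. After 1 h incubation with CCK-8 at 37 °C in 5% CO₂, absorbance was recorded at 450 nm. IC50 came from a log(inhibitor)-response curve fit.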

[3] = tested on: NCI-H460; assay: Cytotoxicity against human NCI-H460 cells assessed as reduction in cell viability up to 20 uM after 72 hrs by CCK8 assay; format: functional, cell-based; method in brief: as §2
[4] = tested on: HepG2; assay: Cytotoxicity against human HepG2 cells assessed as reduction in cell viability after 72 hrs by CCK8 assay; format: functional, cell-based; conditions: HepG2, 72 h; method in brief: as §1
[5] = tested on: SW480; assay: Cytotoxicity against human SW480 cells assessed as reduction in cell viability up to 20 uM after 72 hrs by CCK8 assay; format: functional, cell-based; method in brief: as §2
[6] = tested on: HeLa; assay: Cytotoxicity against human HeLa cells assessed as reduction in cell viability up to 20 uM after 72 hrs by CCK8 assay; format: functional, cell-based; method in brief: as §1
[7] = tested on: H9c2; assay: Cytotoxicity against rat H9c2 cells assessed as reduction in cell viability up to 100 uM after 72 hrs by CCK8 assay; format: cell-based; conditions: h9c2, 72 h; method in brief: as §1
[8] = tested on: MCF7; assay: Cytotoxicity against human MCF7 cells assessed as reduction in cell viability up to 20 uM after 72 hrs by CCK8 assay; format: functional, cell-based; method in brief: as §1

CC(C)C[C@@H]1NC(=O)[C@H](C)NC(=O)[C@H](Cc2ccc(O)cc2)NC(=O)[C@H](CCCNC(=N)N)NC(=O)[C@H](CC(N)=O)NC(=O)[C@H](C(C)C)NC(=O)[C@@H]2CCCN2C1=O (cyclo(ALPVNRY))
Activity [1]: inactive

CC(C)C[C@@H]1NC(=O)[C@H](Cc2ccc(O)cc2)NC(=O)[C@H](CC(=O)O)NC(=O)[C@@H]2CCCN2C(=O)[C@H](CC(C)C)NC(=O)[C@@H]2CCCN2C(=O)[C@H](CC(C)C)NC1=O (cyclo(DYLLPLP))
Activity [1]: inactive

CC(C)C[C@@H]1NC(=O)[C@H](C(C)C)NC(=O)[C@H](Cc2ccccc2)N2C(=O)C[C@H](NC(=O)[C@@H]3CCCN3C(=O)[C@@H]3CCCN3C(=O)[C@@H]3CCCN3C1=O)C2=O
Activity [2]: inactive
Activity [3]: inactive
IC50 [4]: 4.6 µM
Activity [5]: inactive
Activity [6]: inactive
Activity [7]: Non-Toxic
Activity [8]: inactive

CC(C)C[C@@H]1NC(=O)[C@H](C)NC(=O)[C@@H]2CCCN2C(=O)[C@H](C)NC(=O)[C@H](Cc2ccc(O)cc2)NC(=O)[C@@H]2CCCN2C(=O)[C@H](Cc2ccc(O)cc2)NC1=O (cyclo(ALYPYAP))
Activity [1]: inactive
